# Measurements: ChEMBL document CHEMBL5678798 (Clin Cancer Res, 2009)
# The source made the active and inactive calls. The calls are words filed in the database; no cut-off is given here.
# What was measured:
# [1] = biological target: Tyrosine-protein kinase Lck (Homo sapiens, UniProt P06239); assay: Inhibition of LCK (unknown origin)
# HN5 = assay: Antiproliferative activity against human HN5 cells assessed as reduction in cell viability after 72 hrs by CellTiter-Glo assay; format: functional, cell-based; conditions: HN5, 72 h
# Procedure, shortened: (§1)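 Cells seeded in 96-well plates, left overnight at 37°C, then exposed to a range of test concentrations for 72 h. Viability read by CellTiter-Glo luminescence; IC50 from four-parameter curve fit. Lines kept at 37°C, 5% CO2, in recommended growth medium.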
# [2] = biological target: Serine/threonine-protein kinase tousled-like 2 (Homo sapiens) (UniProt Q86UE8); assay: Inhibition of N-terminal 6His-tagged recombinant human TLK2 (388 to end residues) expressed in baculovirus infected Sf21 cells at 3 uM by filter binding assay relative to control
# Procedure, shortened: (§2)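 Outsourced single-concentration screen in a commercial panel of 233 protein kinases, run as radiometric filter-binding activity assays. Test agent was tested at 0.3 or 3 µmol/L, as given in each line, from a 10 mmol/L DMSO stock. Activity is expressed as percent inhibition relative to control.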
# COLO 205 = assay: Induction of cell cycle arrest in human COLO 205 cells assessed as cells accumulation at G2 phase at 1 umol/L incubated for 48 hrs by propidium iodide staining based flow cytometric analysis (reference value: 22%); format: functional; conditions: dose 1 µmol/L, at 1 µM
# Procedure, shortened: (§3)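 COLO 205, MCF-7 or NCI-H929 cells seeded in 96-well plates overnight at 37°C, then exposed to DMSO or increasing compound concentrations for 24 or 48 h. Fixed and stained with propidium iodide (Vindelov method), then analysed by flow cytometry for sub-G1, G1, S and G2-M fractions. Experiment repeated twice.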
# [3] = biological target: Insulin receptor-related protein (Homo sapiens, UniProt P14616); assay: Inhibition of N-terminal 6His-tagged recombinant human IRR (944 to 1266 residues) expressed in baculovirus infected Sf21 cells by filter binding assay
# [4] = biological target: Discoidin domain-containing receptor 2 (Homo sapiens) (UniProt Q16832); assay: Inhibition of N-terminal His6-tagged recombinant human DDR2 (467 to end residues) expressed in baculovirus infected Sf21 cells at 0.3 uM by filter binding assay relative to control
# [5] = biological target: Tyrosine-protein kinase JAK3 (Homo sapiens, UniProt P52333); assay: Inhibition of JAK3 (unknown origin)
# JJN-3 = assay: Antiproliferative activity against human JJN-3 cells assessed as reduction in cell viability after 72 hrs by CellTiter-Glo assay; format: functional, cell-based; conditions: JJN-3, 72 h; procedure, shortened: as §1
# [6] = biological target: Cytoplasmic tyrosine-protein kinase BMX (Homo sapiens, UniProt P51813); assay: Inhibition of N-terminal His6-tagged recombinant full-length human BMX expressed in baculovirus infected Sf21 cells by filter binding assay
# [7] = In vivo inhibition of IGF1R in mouse NIH-3T3/LISN cells implanted in IGF1-stimulated nu/nu CD-1 mouse assessed as reduction in IGF1R phosphorylation at 3 mg/kg, po pretreated for 4 hrs followed by IGF1 stimulation and measured after 10 min by […] relative to control; format: functional; conditions: 4.167 h, time 250 min
# Procedure, shortened: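 Female nu/nu CD-1 mice, three per group, bearing ~500 mm3 tumors, given one oral dose of compound or vehicle. At 4 h, 10 µg hIGF-I i.v. via tail vein; saline controls. Tumor and blood taken 10 min later. Tumor lysates in RIPA captured on anti-IGF-IR plates and probed with europium anti-phosphotyrosine. Phospho/total IGF-IR expressed as % of ligand-stimulated control. Blood levels by LC-MS/MS.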
# [8] = biological target: Phosphatidylinositol 4,5-bisphosphate 3-kinase catalytic subunit delta isoform (Homo sapiens, UniProt O00329); assay: Inhibition of PI3Kdelta (unknown origin)
# [9] = biological target: Ribosomal protein S6 kinase alpha-1 (Homo sapiens, UniProt Q15418); assay: Inhibition of RSK1 (unknown origin)
# [10] = Cytotoxicity against HUVEC cells assessed as reduction in cell viability after 72 hrs by CellTiter-Glo assay; format: toxicity, cell-based; conditions: human; procedure, shortened: as §1
# [11] = biological target: Serine/threonine-protein kinase Nek3 (Homo sapiens) (UniProt P51956); assay: Inhibition of N-terminal 6His-tagged recombinant full length human NEK3 expressed in baculovirus infected Sf21 cells at 3 uM by filter binding assay relative to control
# Procedure, shortened: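 KinaseProfiler panel of 233 kinases: radiometric filter-binding activity assays with compound at 0.3 or 3 µmol/L. Read-out is percent inhibition.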
# [12] = biological target: FKBP12A/mTOR (Homo sapiens) (UniProt P62942+P42345); assay: Inhibition of human mTOR/FKBP12 at 3 uM by filter binding assay relative to control; format: protein-complex assay
# [13] = Toxicity in nu/nu CD-1 mouse implanted with mouse NIH-3T3/LISN cells assessed as reduction in body weight at 30 mg/kg, po administered twice daily for 5 to 21 days relative to control; format: organism-based; set-up: scale not given: the % may be the effect or the level left; conditions: in vivo, time 5-21 day
# [14] = biological target: Protein kinase C iota type (Homo sapiens) (UniProt P41743); assay: Inhibition of N-terminal His6-tagged recombinant full-length human PKCiota expressed in Sf21 cells at 0.3 uM by filter binding assay relative to control; procedure, shortened: as §2
# NCI-H929 = assay: Induction of cell cycle arrest in human NCI-H929 cells assessed as decrease in cells accumulation at S phase at 0.03 to 10 uM incubated for 24 to 48 hrs by propidium iodide staining based flow cytometric analysis; format: functional; conditions: dose 0.03-10 µM, time lower 24.0 hrs, time upper […]; procedure, shortened: as §3
# A673 = assay: Antiproliferative activity against human A673 cells assessed as reduction in cell viability after 72 hrs by CellTiter-Glo assay; format: functional, cell-based; conditions: A673, 72 h; procedure, shortened: as §1
# [15] = Antiproliferative activity against human TC71 cells assessed as reduction in cell viability after 72 hrs by CellTiter-Glo assay; format: functional, cell-based; conditions: TC-71, 72 h; procedure, shortened: as §1
# [16] = biological target: Mitogen-activated protein kinase kinase kinase 5 (Homo sapiens, UniProt Q99683); assay: Inhibition of ASK1 (unknown origin)
# [17] = biological target: Fibroblast growth factor receptor 4 (Homo sapiens) (UniProt P22455); assay: Inhibition of N-terminal His6-tagged recombinant human FGFR4 (442 to 755 residues) expressed in baculovirus infected Sf21 cells at 3 uM by filter binding assay relative to control
# EJM = assay: Antiproliferative activity against human EJM cells assessed as reduction in cell viability after 72 hrs by CellTiter-Glo assay; format: functional, cell-based; procedure, shortened: as §1
# [18] = biological target: Testis-specific serine/threonine-protein kinase 2 (Homo sapiens) (UniProt Q96PF2); assay: Inhibition of N-terminal His6-tagged recombinant full length human TSSK2 expressed in baculovirus infected Sf21 cells at 0.3 uM by filter binding assay relative to control; procedure, shortened: as §2
# [19] = Inhibition of […] N-terminal 6His-tagged full length human P110delta/full length human p85beta expressed in baculovirus infected Sf21 cells at 3 uM by filter binding assay relative to control; conditions: condition cancer
# [20] = biological target: Mitogen-activated protein kinase 10 (Homo sapiens, UniProt P53779); assay: Inhibition of JNK3 (unknown origin)
# [21] = biological target: Tyrosine-protein kinase ABL2 (Homo sapiens) (UniProt P42684); assay: Inhibition of N-terminal His6-tagged recombinant human Arg (38 to end residues) expressed in baculovirus infected Sf21 cells at 3 uM by filter binding assay relative to control
# Chain of Tyrosine-protein kinase JAK3 (P52333 whole entry): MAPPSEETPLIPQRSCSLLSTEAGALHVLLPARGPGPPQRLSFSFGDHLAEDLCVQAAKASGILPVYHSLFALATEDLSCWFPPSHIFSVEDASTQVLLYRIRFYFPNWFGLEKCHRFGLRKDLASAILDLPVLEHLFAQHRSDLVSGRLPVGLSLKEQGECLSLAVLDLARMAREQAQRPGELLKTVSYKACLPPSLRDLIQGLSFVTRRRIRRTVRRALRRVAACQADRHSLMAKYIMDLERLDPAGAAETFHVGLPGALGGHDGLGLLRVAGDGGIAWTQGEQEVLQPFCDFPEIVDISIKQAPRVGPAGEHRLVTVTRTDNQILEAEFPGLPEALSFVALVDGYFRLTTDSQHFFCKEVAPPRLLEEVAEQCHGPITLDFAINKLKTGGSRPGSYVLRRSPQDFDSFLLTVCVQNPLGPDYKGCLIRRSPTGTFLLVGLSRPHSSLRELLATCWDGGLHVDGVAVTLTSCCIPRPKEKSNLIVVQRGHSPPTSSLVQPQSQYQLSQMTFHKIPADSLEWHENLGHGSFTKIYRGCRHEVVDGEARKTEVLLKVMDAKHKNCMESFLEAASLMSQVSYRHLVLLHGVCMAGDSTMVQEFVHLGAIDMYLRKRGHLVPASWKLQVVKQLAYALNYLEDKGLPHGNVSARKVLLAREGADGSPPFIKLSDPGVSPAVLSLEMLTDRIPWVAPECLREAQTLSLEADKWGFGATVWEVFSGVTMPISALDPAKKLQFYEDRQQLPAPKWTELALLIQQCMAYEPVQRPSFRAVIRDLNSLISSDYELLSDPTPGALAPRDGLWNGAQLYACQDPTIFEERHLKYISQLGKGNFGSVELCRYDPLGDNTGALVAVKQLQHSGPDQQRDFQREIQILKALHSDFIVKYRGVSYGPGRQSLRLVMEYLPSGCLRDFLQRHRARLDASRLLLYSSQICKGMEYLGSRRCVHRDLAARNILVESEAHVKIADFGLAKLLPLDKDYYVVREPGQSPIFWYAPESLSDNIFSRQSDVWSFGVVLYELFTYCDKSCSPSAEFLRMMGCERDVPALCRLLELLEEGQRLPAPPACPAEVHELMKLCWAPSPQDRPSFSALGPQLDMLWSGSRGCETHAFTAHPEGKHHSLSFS
# Chain of Phosphatidylinositol 4,5-bisphosphate 3-kinase catalytic subunit delta isoform (O00329 whole entry, canonical isoform): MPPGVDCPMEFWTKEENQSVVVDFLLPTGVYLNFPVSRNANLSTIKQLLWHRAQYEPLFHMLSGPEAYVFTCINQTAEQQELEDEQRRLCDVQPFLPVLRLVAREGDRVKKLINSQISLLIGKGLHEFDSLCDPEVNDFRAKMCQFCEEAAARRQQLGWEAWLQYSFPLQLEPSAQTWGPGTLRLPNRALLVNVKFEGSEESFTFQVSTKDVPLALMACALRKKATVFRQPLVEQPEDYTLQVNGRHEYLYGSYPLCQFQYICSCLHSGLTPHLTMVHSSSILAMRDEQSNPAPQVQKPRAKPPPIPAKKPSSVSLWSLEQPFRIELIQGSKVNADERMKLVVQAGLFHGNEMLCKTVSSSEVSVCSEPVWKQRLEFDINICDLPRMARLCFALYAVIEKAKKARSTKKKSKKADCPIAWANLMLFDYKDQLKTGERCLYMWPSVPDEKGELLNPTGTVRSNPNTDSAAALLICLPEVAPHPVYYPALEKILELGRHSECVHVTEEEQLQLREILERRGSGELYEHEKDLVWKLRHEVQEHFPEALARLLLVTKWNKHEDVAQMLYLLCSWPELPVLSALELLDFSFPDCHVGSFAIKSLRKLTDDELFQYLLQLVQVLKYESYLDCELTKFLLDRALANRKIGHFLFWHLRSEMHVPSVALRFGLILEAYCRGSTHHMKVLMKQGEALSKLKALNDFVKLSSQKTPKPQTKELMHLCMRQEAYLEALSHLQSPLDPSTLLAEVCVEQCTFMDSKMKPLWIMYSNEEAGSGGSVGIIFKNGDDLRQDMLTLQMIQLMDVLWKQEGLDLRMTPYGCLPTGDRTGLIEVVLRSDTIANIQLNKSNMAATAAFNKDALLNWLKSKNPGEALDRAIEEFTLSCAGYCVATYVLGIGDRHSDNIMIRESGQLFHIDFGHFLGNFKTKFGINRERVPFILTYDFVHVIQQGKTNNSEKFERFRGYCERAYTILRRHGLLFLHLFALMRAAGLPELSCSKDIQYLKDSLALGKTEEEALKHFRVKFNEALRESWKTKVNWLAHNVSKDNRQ
# Chain of Testis-specific serine/threonine-protein kinase 2 (Homo sapiens) (Q96PF2 whole entry): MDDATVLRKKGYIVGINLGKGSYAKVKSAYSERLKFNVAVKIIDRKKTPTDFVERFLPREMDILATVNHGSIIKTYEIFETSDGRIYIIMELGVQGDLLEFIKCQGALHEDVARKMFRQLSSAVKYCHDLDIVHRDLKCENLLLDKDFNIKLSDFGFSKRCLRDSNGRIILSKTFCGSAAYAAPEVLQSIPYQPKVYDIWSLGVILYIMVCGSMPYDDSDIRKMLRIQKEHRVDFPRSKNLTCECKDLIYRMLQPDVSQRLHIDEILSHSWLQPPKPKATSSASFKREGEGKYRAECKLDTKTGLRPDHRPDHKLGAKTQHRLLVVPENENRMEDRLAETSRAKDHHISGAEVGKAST
# Chain of Mitogen-activated protein kinase 10 (P53779 whole entry): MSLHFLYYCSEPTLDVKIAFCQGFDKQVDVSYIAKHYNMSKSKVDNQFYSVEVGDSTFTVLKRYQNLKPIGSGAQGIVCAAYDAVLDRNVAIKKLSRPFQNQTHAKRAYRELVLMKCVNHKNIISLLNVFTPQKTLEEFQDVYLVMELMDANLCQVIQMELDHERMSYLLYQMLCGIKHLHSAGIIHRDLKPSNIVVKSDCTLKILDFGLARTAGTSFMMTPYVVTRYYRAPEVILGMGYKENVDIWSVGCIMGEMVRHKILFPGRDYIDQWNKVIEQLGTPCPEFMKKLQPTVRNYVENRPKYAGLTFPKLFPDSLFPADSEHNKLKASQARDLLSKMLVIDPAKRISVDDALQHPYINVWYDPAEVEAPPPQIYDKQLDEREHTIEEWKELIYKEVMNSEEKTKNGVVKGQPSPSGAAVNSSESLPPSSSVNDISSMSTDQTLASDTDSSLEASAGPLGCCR
# Chain of Insulin receptor-related protein (P14616 27-742 limits assumed): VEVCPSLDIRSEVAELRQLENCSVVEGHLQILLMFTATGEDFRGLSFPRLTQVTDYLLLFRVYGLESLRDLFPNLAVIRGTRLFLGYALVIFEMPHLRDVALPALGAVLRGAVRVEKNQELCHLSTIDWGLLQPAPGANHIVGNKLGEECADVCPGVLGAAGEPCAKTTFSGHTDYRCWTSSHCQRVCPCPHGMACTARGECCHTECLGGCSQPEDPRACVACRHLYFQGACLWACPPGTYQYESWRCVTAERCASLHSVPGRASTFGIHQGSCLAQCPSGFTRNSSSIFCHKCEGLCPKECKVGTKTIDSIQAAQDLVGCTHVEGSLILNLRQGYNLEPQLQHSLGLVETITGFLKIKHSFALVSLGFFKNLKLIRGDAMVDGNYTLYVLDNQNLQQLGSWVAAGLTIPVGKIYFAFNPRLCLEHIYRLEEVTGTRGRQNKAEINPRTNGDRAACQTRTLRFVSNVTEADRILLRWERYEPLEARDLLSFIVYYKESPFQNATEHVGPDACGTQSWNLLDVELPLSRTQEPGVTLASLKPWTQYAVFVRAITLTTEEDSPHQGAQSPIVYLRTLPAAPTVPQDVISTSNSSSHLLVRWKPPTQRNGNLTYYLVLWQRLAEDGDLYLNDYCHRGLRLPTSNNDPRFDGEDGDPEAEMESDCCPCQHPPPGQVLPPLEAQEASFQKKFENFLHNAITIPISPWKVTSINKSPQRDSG
# Chain of Insulin receptor-related protein (P14616 747-1297 limits assumed): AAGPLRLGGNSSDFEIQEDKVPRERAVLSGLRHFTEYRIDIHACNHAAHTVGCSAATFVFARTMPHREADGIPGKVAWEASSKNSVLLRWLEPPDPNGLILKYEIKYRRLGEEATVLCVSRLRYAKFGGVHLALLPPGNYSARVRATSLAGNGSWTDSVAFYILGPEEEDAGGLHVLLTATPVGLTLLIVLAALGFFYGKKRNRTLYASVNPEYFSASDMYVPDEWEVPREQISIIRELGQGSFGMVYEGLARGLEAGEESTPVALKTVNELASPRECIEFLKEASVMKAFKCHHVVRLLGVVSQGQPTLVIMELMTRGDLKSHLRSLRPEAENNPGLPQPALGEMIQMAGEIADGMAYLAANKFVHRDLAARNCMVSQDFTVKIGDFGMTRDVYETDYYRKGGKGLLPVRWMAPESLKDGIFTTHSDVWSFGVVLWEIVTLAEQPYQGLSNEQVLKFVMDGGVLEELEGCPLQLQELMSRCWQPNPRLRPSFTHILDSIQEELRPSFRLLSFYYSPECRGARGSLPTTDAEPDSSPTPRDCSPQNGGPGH
# Chain of Serine/threonine-protein kinase Nek3 (Homo sapiens) (P51956 whole entry): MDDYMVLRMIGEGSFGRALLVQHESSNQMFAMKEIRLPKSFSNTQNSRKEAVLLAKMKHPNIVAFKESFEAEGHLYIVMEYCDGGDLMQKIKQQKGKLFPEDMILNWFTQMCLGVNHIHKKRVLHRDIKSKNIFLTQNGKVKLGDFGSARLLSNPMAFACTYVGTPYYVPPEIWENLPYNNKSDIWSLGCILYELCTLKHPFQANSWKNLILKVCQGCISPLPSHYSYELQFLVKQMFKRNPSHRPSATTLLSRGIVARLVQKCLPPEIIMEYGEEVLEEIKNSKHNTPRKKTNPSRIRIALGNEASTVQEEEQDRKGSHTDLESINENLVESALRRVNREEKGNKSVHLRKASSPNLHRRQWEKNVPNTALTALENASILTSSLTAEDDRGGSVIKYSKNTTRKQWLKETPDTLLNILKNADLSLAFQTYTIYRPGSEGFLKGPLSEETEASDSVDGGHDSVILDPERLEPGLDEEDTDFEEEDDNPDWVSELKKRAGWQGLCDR
# Chain of FKBP12A/mTOR (Homo sapiens) (P62942 2-108 limits assumed, other chains not shown): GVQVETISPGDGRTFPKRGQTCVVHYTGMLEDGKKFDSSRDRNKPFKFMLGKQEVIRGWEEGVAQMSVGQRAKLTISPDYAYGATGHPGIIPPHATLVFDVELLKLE
smiles,measurement,setting,value
CCc1cc(Nc2nccc(-c3c(-c4ccc(OC)c(C(=O)Nc5c(F)cccc5F)c4)nc4ccccn34)n2)c(OC)cc1N1CCC(N2CCN(S(C)(=O)=O)CC2)CC1,IC50,[1],8 µM
same,IC50,HN5,> 20 µM
same,inhibition,[2],0%
same,Activity,COLO 205,12%
same,IC50,[3],0.488 µM
same,inhibition,[4],0%
same,IC50,[5],13 µM
same,IC50,JJN-3,> 30 µM
same,IC50,[6],1.21 µM
same,inhibition in vivo at 3 mg/kg,[7],75%
same,IC50,[8],> 10 µM
same,IC50,[9],6.3 µM
same,IC50 at 72 h,[10],> 20 µM
same,inhibition,[11],16%
same,inhibition,[12],4%
same,Activity,[13],11%
same,inhibition,[14],0%
same,Activity,NCI-H929,Active
same,IC50,A673,> 30 µM
same,IC50,[15],0.035 µM
same,IC50,[16],> 25 µM
same,inhibition,[17],29%
same,IC50,EJM,> 30 µM
same,inhibition,[18],4%
same,inhibition at 3 µM,[19],2%
same,IC50,[20],> 10 µM
same,inhibition,[21],33%
